pIC50, pKi: −log10 of the molar value. Each block holds one compound with its values, some of them ahead of it.
Experiments:
[1] = biological target: T1, Gonadotropin-releasing hormone receptor (Homo sapiens, UniProt P30968); experiment: Binding affinity evaluated by the ability to inhibit des-Gly10[125I]Tyr5,D-Leu6,NMeLeu7,Pro9-NEt]- Gonadotropin-releasing hormone binding to cloned human Gonadotropin-releasing hormone receptor expressed in HEK293 cells; type: cell-based
T1 sequence (P30968 whole entry): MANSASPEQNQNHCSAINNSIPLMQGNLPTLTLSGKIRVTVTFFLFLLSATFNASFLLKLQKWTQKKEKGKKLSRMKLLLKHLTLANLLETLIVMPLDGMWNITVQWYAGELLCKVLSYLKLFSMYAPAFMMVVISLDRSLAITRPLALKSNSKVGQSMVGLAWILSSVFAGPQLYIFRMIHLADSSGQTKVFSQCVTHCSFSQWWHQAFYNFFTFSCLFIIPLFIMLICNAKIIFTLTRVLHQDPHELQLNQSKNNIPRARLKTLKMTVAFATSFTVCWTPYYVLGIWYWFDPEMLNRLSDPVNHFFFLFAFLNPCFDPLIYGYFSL

[2] = biological target: T2, Gonadotropin-releasing hormone receptor (Rattus norvegicus, UniProt P30969); experiment: In vivo inhibition of rat Gonadotropin-releasing hormone receptor; type: organism-based
T2 sequence (P30969 whole entry): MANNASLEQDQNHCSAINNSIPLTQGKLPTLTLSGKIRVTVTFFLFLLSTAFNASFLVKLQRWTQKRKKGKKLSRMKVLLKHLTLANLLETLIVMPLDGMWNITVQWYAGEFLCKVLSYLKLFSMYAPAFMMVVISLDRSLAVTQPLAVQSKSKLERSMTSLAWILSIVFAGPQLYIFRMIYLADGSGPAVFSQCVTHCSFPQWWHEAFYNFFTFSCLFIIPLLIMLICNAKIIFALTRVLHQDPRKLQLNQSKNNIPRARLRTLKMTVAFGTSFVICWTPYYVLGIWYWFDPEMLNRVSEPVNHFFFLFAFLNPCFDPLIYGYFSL

[3] = biological target: T1, Gonadotropin-releasing hormone receptor; experiment: In vitro inhibition of [Ca2+] influx in RBL cells expressing Gonadotropin-releasing hormone receptor; type: functional, cell-based
Procedure, shortened: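 RBL cells stably expressing full-length human GnRH receptor, attached overnight and loaded with 2 μM Fluo-4 for 1 h at 37 °C. Cells washed, then preincubated 1 min with increasing compound before 5 nM GnRH stimulation. Ca2+ flux read as fluorescence on FLIPR; IC50 derived.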

[4] = system: Mus musculus; experiment: AUC value was determined after oral administration; type: ADME, organism-based, Plasma; details: in vivo
Procedure, shortened: (§1)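 Terminal blood at preset times, composite sampling, plus hepatic portal vein samples under isoflurane. Plasma flash-frozen; LLOQ 5 ng/mL. Parameters from a noncompartmental model.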

[5] = Clearance value was determined; type: ADME, organism-based; details: mouse, in vivo; procedure, shortened: as §1
[6] = Oral bioavailability in mouse; type: ADME, organism-based; details: in vivo; procedure, shortened: as §1
[7] = Half life was determined; type: ADME, organism-based; details: mouse, in vivo; procedure, shortened: as §1
[8] = biological target: T2, Gonadotropin-releasing hormone receptor; experiment: In vivo inhibition of rat Gonadotropin releasing hormone receptor; type: organism-based

SMILES: COc1ccc(-c2c(C)n(Cc3c(F)cccc3F)c(=O)n(CCN(C)CCc3ccccn3)c2=O)cc1OC
- pKi [1]: 5.32

SMILES: CSc1ccc(-c2c(C)n(Cc3c(F)cccc3F)c(=O)n(CCN(C)CCc3ccccn3)c2=O)cc1
- pKi [1]: 6.92

SMILES: Cc1c(-c2cccc(Cl)c2)c(=O)n(CCN(C)CCc2ccccn2)c(=O)n1Cc1c(F)cccc1F
- pKi [1]: 6.43

SMILES: COc1cccc(-c2c(C)n(Cc3c(F)cccc3F)c(=O)n(C[C@H](C)NC3CCCC3)c2=O)c1F
- AUC [4]: 57 ng·h/mL
- clearance [5]: 70.7 mL/min/kg
- bioavailability [6]: 2.2%
- half-life [7]: 36 min

SMILES: COc1cc(-c2c(C)n(Cc3c(F)cccc3F)c(=O)n(CCN(C)CCc3ccccn3)c2=O)cc(OC)c1OC
- pKi [1]: 4.97

SMILES: Cc1c(-c2ccc3ccccc3c2)c(=O)n(CCN(C)CCc2ccccn2)c(=O)n1Cc1c(F)cccc1F
- pKi [1]: 6.34

SMILES: Cc1c(-c2ccc3oc4ccccc4c3c2)c(=O)n(CCN(C)CCc2ccccn2)c(=O)n1Cc1c(F)cccc1F
- pKi [1]: 6.77

SMILES: COCc1cccc(-c2c(C)n(Cc3c(F)cccc3F)c(=O)n(CCN(C)CCc3ccccn3)c2=O)c1
- pKi [1]: 5.82

SMILES: Cc1ccc(-c2c(C)n(Cc3c(F)cccc3F)c(=O)n(CCN(C)CCc3ccccn3)c2=O)cc1
- pKi [1]: 6.66

SMILES: C=Cc1ccc(-c2c(C)n(Cc3c(F)cccc3F)c(=O)n(CCN(C)CCc3ccccn3)c2=O)cc1
- pKi [1]: 6.47

SMILES: Cc1c(-c2ccc3c(c2)OC(F)(F)O3)c(=O)n(CCN(C)CCc2ccccn2)c(=O)n1Cc1c(F)cccc1F
- pKi [1]: 6.33

SMILES: COc1cccc(-c2c(C)n(Cc3c(F)cccc3F)c(=O)n(CCN(C)CCc3ccccn3)c2=O)c1
- AUC [4]: 23 ng·h/mL
- clearance [5]: 120 mL/min/kg
- bioavailability [6]: 1.6%
- half-life [7]: 24 min

SMILES: Cc1c(-c2cccc(C(C)C)c2)c(=O)n(CCN(C)CCc2ccccn2)c(=O)n1Cc1c(F)cccc1F
- pKi [1]: 6.62

SMILES: CCC(CC)N[C@@H](C)Cn1c(=O)c(-c2cccc(OC)c2F)c(C)n(Cc2c(F)cccc2F)c1=O
- AUC [4]: 110 ng·h/mL
- clearance [5]: 129 mL/min/kg
- bioavailability [6]: 8.2%
- half-life [7]: 54 min

SMILES: CCOc1ccc(-c2c(C)n(Cc3c(F)cccc3F)c(=O)n(CCN(C)CCc3ccccn3)c2=O)cc1
- pKi [1]: 6.17

SMILES: Cc1c(-c2cccc(F)c2)c(=O)n(CCN(C)CCc2ccccn2)c(=O)n1Cc1c(F)cccc1F
- pKi [1]: 5.92

SMILES: COCc1ccc(-c2c(C)n(Cc3c(F)cccc3F)c(=O)n(CCN(C)CCc3ccccn3)c2=O)cc1
- pKi [1]: 5.85

Other lines, results leading:

- pKi [1]: 6.96
SMILES: Cc1c(-c2ccc(C(C)C)cc2)c(=O)n(CCN(C)CCc2ccccn2)c(=O)n1Cc1c(F)cccc1F

- pKi [2]: 5.31
- pKi [1]: 7.82
- pIC50 [3]: 7.57
SMILES: CCc1ccc(CN[C@@H](C)Cn2c(=O)c(-c3cccc(OC)c3F)c(C)n(Cc3c(F)cccc3F)c2=O)o1

- pKi [2]: 4.60
- pKi [1]: 7.60
- pIC50 [3]: 7.42
SMILES: COc1cccc(-c2c(C)n(Cc3c(F)cccc3F)c(=O)n(C[C@H](C)NCc3ccccc3)c2=O)c1F

- pKi [1]: 7.09
SMILES: Cc1c(-c2ccccc2F)c(=O)n(CCN(C)CCc2ccccn2)c(=O)n1Cc1c(F)cccc1F

- AUC [4]: 104 ng·h/mL
- clearance [5]: 97.3 mL/min/kg
- bioavailability [6]: 6%
- half-life [7]: 78 min
- pKi [8]: 5.00
- pKi [1]: 7.89
- pIC50 [3]: 8.21
SMILES: COc1cccc(-c2c(C)n(Cc3c(F)cccc3F)c(=O)n(C[C@@H](C)NCc3nccs3)c2=O)c1F

- pKi [1]: 8.15
SMILES: COc1cccc(-c2c(C)n(Cc3c(F)cccc3F)c(=O)n([C@H](C)CNCc3ccccc3C)c2=O)c1F

- pKi [2]: 5.49
- pKi [1]: 8.40
- pIC50 [3]: 8.40
SMILES: COc1cccc(-c2c(C)n(Cc3c(F)cccc3F)c(=O)n(C[C@H](C)NCc3sccc3C)c2=O)c1F

- pKi [1]: 8.52
SMILES: COc1cccc(-c2c(C)n(Cc3c(F)cccc3F)c(=O)n(CCN(C)CCc3ccccn3)c2=O)c1F

Source: ChEMBL document CHEMBL1148489, “Synthesis and structure-activity relationships of 1-arylmethyl-5-aryl-6-methyluracils as potent gonadotropin-releasing hormone receptor antagonists” (J Med Chem, 2004)
